Measurements taken from ChEMBL document CHEMBL2010694, “Indolyl and dihydroindolyl N-glycinamides as potent and in vivo active NPY5 antagonists” (Bioorg Med Chem Lett, 2012).

How the values were obtained:
[1] = Protein binding in human; format: ADME, organism-based; details: plasma, read-out: PB (converted)
[2] = tested on: MDR; assay: Efflux ratio of permeability from basolateral to apical side over apical to basolateral side in MDCK cells expressing MDR; format: ADME, cell-based, Canis lupus familiaris; details: dog, MDCK-MDR1
Method in brief: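 Bidirectional permeability measured across a Pgp-overexpressing mdr-MDCK cell monolayer, apical-to-basolateral and basolateral-to-apical. Apparent permeability (Papp, 10^-6 cm/s) was determined in each direction, and the efflux ratio was taken as Papp B–A over Papp A–B.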

[3] = molecular target: Cytochrome P450 2D6 (Homo sapiens, UniProt P10635); assay: Inhibition of CYP2D6; format: ADME
[4] = molecular target: T1, Neuropeptide Y receptor type 5 (Homo sapiens, UniProt Q15761); assay: Displacement of [125I]peptide YY from human NPY5 receptor
T1 sequence (Q15761 whole entry): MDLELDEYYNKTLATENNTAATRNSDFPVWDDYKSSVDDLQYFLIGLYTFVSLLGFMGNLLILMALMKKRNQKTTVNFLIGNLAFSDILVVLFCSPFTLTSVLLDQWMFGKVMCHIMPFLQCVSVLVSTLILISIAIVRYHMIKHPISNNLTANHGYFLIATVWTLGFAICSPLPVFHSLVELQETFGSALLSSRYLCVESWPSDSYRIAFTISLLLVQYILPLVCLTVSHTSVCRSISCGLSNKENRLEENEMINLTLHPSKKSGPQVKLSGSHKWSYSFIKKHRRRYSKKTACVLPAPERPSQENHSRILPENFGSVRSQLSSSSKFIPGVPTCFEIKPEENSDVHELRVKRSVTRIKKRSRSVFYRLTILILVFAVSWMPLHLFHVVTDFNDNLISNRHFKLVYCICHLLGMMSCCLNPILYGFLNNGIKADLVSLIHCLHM

[5] = Half life in Sprague-Dawley rat plasma at 2 mg/kg, po and 1 mg/kg, iv after 24 hrs wash out period by HPLC analysis; format: ADME, organism-based
Method in brief: (§1)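 Male Sprague-Dawley rats (200–250 g), jugular and carotid artery cannulated; compound dissolved in 20% beta cyclodextrin, pH adjusted with methane sulfonic acid. Serial blood sampled at 12 time points over 24 h post dose by automated sampler; plasma from centrifugation analysed by HPLC; PK parameters by non-compartmental analysis of plasma concentration–time profile.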

[6] = Tmax in Sprague-Dawley rat plasma at 2 mg/kg, po and 1 mg/kg, iv after 24 hrs wash out period by HPLC analysis; format: ADME, organism-based; method in brief: as §1
[7] = Clearance in Sprague-Dawley rat plasma at 2 mg/kg, po and 1 mg/kg, iv after 24 hrs wash out period by HPLC analysis; format: ADME, organism-based; method in brief: as §1

Sequence of Cytochrome P450 2D6 (P10635 whole entry): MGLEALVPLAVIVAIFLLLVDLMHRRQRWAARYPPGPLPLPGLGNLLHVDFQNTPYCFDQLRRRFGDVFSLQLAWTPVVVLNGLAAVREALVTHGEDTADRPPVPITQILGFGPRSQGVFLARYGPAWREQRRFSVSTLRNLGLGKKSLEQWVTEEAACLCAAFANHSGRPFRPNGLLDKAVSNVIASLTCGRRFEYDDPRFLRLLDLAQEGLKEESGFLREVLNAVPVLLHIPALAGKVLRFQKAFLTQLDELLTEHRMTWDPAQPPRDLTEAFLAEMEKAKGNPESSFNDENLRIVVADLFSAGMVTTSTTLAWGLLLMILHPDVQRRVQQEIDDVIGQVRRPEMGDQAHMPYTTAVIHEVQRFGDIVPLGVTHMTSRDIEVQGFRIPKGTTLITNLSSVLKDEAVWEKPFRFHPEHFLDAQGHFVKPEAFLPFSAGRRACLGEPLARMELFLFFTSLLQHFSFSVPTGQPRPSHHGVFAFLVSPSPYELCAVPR

## CC(C)S(=O)(=O)NC[C@H]1CC[C@H](NC(=O)CN2CCc3cc(Cl)ccc32)CC1
[1]
  fraction unbound: 0.009
[2]
  efflux ratio: 26
[3]
  IC50: > 40000 nM
[4]
  Ki: 0.5 nM
[5]
  half-life: 4.4 h
[6]
  Tmax: 0.8 h
[7]
  clearance: 25 mL/min/kg
